Results from ChEMBL document CHEMBL4229344 (Eur J Med Chem, 2018).

Tests used:
[1] = Cytotoxicity against mouse BA/F3 cells after 72 hrs by CellTiter-Glo or CCK-8 assay; assay type: cell-based, BaF3
In short: (§1)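 Parental BaF3 or IL-3-independent TEL-kinase BaF3 lines, made by retroviral infection and puromycin selection, grown in RPMI 1640 with 10% FBS. Cells seeded at 1–3 × 10^4 cells/mL with serial compound concentrations for 72 h. Viability read by CellTiter-Glo luminescence or CCK-8 absorbance at 450/655 nm and normalised to DMSO. GI50 obtained by triplicate testing with linear regression. Selectivity is the ratio of the two GI50 values.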

[2] = target: Vascular endothelial growth factor receptor 2 (Homo sapiens) (UniProt P35968)
[3] = target: Platelet-derived growth factor receptor alpha (Homo sapiens, UniProt P16234)
[4] = target: Mast/stem cell growth factor receptor Kit (Homo sapiens, UniProt P10721); test: Inhibition of TEL-fused c-KIT (unknown origin) expressed in mouse BA/F3 cells assessed as growth inhibition after 72 hrs by CellTiter-Glo or CCK-8 assay; assay type: cell-based; in short: as §1
[5] = target: Platelet-derived growth factor receptor beta (Homo sapiens, UniProt P09619); test: Inhibition of TEL-fused PDGFRbeta (unknown origin) expressed in mouse BA/F3 cells assessed as growth inhibition after 72 hrs by CellTiter-Glo or CCK-8 assay; assay type: cell-based; in short: as §1
[6] = species on record: Homo sapiens; test: Selectivity index, ratio of GI50 for TEL-fused PDGFRbeta (unknown origin) expressed in mouse BA/F3 cells to GI50 for TEL-fused PDGFRalpha (unknown origin) expressed in mouse BA/F3 cells; assay type: cell-based; in short: as §1

Sequence of Platelet-derived growth factor receptor alpha (P16234 whole entry, the tested form may be a part): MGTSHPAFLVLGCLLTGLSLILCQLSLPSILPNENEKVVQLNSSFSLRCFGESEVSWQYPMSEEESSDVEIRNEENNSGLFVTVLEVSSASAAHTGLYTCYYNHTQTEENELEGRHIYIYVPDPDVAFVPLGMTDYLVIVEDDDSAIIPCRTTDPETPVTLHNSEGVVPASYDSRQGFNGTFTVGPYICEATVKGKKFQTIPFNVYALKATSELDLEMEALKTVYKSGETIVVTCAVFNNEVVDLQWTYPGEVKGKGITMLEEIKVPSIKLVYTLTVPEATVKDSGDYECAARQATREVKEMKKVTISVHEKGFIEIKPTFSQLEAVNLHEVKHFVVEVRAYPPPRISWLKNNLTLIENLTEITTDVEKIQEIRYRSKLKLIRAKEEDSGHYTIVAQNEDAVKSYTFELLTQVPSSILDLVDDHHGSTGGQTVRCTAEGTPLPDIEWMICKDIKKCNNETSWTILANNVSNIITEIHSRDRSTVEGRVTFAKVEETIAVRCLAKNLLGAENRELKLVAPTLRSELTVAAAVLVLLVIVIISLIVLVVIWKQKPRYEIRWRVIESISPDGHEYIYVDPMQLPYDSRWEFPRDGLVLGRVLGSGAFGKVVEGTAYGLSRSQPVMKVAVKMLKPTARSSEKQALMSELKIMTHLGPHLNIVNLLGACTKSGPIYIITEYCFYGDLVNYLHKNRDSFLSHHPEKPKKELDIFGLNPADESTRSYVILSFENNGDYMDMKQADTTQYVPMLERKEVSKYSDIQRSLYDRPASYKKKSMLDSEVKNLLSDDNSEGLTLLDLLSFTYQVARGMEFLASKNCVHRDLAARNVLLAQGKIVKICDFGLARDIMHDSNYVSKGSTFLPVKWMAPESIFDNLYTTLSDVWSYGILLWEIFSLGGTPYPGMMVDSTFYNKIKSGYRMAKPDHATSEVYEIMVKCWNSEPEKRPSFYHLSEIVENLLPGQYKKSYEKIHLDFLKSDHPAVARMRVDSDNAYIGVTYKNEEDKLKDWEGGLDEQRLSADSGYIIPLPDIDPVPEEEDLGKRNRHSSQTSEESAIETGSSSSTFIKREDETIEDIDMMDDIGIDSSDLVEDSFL
Sequence of Platelet-derived growth factor receptor beta (P09619 whole entry, the tested form may be a part): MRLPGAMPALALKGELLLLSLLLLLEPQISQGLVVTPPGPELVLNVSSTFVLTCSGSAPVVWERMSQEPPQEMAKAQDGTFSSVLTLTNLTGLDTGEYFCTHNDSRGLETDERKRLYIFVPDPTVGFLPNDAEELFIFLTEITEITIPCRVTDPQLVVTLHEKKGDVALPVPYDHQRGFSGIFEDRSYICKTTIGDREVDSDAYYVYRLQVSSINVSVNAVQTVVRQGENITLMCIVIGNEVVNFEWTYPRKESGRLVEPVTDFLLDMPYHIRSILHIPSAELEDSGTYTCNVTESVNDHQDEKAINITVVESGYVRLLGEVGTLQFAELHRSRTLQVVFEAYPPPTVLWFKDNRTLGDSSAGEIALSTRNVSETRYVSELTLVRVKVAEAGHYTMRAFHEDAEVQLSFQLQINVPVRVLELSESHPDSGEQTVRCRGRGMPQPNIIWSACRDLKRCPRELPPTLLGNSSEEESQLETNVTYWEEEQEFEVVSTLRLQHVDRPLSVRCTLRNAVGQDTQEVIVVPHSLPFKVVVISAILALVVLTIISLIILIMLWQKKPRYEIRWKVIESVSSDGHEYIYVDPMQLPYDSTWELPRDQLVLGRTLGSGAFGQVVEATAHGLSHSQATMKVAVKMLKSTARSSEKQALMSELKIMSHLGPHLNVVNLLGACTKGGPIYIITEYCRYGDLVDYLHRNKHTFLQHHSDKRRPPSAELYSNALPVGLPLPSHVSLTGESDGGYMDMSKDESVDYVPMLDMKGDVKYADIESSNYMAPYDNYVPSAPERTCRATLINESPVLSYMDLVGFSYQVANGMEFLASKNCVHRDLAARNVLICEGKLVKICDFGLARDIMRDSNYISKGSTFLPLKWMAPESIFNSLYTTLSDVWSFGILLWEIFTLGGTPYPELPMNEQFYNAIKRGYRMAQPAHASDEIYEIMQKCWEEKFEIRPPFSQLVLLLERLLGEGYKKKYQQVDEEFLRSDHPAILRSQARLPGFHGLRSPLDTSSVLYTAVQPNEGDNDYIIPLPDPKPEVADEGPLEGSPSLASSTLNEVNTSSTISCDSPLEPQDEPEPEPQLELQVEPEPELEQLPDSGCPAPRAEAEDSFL
Sequence of Mast/stem cell growth factor receptor Kit (P10721 whole entry, the tested form may be a part): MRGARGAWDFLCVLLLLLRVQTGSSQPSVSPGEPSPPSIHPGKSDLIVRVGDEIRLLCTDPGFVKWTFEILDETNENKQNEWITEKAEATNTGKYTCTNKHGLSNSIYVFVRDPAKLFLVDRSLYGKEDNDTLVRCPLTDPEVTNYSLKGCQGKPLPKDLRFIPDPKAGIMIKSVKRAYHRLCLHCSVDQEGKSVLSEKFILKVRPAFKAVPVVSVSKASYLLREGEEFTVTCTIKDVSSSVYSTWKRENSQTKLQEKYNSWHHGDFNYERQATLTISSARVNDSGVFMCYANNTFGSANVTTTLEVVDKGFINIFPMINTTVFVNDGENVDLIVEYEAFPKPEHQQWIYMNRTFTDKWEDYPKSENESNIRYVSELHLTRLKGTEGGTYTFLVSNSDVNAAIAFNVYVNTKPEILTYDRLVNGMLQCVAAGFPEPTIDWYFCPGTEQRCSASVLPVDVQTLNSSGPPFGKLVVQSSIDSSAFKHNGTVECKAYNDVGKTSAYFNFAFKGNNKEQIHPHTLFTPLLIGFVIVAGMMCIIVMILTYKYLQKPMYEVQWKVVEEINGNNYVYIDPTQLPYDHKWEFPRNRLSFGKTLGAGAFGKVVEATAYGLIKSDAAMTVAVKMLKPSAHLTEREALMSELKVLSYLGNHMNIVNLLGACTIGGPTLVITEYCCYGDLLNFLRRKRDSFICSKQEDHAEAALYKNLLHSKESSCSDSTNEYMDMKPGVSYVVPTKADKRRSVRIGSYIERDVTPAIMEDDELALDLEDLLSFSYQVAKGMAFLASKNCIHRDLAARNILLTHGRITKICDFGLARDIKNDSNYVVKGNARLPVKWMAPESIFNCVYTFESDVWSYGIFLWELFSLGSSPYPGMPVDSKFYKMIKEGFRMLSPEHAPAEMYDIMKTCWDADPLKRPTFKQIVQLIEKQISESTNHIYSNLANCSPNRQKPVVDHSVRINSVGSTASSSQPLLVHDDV
Sequence of Vascular endothelial growth factor receptor 2 (Homo sapiens) (P35968 whole entry): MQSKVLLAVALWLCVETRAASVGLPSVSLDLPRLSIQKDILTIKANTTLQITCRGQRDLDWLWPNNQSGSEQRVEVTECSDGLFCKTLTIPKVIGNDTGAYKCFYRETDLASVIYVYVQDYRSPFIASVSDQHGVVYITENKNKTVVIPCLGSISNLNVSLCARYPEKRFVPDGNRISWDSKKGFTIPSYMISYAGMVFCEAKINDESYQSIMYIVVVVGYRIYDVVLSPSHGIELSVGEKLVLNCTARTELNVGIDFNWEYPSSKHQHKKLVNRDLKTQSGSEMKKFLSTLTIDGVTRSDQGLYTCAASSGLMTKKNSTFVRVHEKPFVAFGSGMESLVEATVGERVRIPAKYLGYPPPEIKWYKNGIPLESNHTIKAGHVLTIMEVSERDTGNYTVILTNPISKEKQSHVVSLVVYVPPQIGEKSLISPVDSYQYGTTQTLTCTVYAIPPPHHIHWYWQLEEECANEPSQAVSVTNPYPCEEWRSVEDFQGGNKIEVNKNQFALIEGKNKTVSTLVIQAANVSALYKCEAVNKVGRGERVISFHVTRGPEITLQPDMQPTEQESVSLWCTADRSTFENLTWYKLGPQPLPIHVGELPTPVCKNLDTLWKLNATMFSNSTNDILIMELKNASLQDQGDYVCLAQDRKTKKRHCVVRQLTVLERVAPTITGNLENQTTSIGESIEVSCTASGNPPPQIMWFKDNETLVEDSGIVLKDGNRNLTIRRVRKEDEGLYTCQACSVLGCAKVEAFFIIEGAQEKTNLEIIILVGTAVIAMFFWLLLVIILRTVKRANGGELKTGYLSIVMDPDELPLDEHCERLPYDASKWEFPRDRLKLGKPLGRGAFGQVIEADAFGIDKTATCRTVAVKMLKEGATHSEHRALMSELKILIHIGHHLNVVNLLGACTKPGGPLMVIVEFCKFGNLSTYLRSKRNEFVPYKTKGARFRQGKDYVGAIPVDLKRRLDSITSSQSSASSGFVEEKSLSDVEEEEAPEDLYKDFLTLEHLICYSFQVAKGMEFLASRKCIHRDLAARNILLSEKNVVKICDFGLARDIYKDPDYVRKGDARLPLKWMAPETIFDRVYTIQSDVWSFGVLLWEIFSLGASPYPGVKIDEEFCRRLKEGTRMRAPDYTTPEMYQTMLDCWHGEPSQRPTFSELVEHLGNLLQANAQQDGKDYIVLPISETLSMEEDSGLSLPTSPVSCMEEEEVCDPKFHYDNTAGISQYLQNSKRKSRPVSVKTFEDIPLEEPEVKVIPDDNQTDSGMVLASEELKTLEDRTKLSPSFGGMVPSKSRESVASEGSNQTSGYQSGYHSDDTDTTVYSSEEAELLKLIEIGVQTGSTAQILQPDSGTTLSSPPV

| Compound | GI50 [2] [nM] | GI50 [3] [nM] | GI50 [4] [nM] | GI50 [5] [nM] | GI50 at 72 h [1] [nM] | RatioGI50 [6] |
| --- | --- | --- | --- | --- | --- | --- |
| C=CC(=O)N(CCC(C)C)Cc1ccc(C(=O)Nc2ccc(C)c(Nc3nccc(-c4cccnc4)n3)c2)cc1 | 5740 | 19 | 3940 | 230 | 5620 | – |
| C=CS(=O)(=O)NCc1ccc(C(=O)Nc2ccc(C)c(Nc3nccc(-c4cccnc4)n3)c2)cc1 | 1560 | 13 | 580 | 48 | 7710 | – |
| CCC(=O)NCc1cccc(C(=O)Nc2ccc(C)c(Nc3nccc(-c4cccnc4)n3)c2)c1 | 3220 | 15 | 2920 | 221 | 4750 | – |
| Cc1ccc(NC(=O)c2ccc(CN(CCO)C(=O)CN(C)C)cc2)cc1Nc1nccc(-c2cccnc2)n1 | > 10000 | 363 | > 10000 | 3880 | > 10000 | – |
| CCC(=O)NCc1ccc(C(=O)Nc2ccc(C)c(Nc3nccc(-c4cccnc4)n3)c2)cc1 | > 10000 | 14 | 6220 | 201 | > 10000 | – |
| Cc1ccc(NC(=O)c2ccc(CN(CCN(C)C)C(=O)C(C)C)cc2)cc1Nc1nccc(-c2cccnc2)n1 | 8640 | 39 | 6110 | 123 | > 10000 | – |
| CCC(=O)Nc1ccc(C(=O)Nc2ccc(C)c(Nc3nccc(-c4cccnc4)n3)c2)cc1 | 6270 | 12 | 4940 | 888 | > 10000 | – |
| Cc1ccc(NC(=O)c2ccc(CNCCN(C)C)cc2)cc1Nc1nccc(-c2cccnc2)n1 | 4880 | 24 | 5000 | 125 | > 10000 | – |
| Cc1ccc(NC(=O)c2ccc(CN(CCO)C(=O)c3cccnc3)cc2)cc1Nc1nccc(-c2cccnc2)n1 | > 10000 | 353 | > 10000 | 3020 | > 10000 | – |
| CCC(=O)Nc1cc(C(=O)Nc2ccc(C)c(Nc3nccc(-c4cccnc4)n3)c2)cc(C(F)(F)F)c1 | > 10000 | 39 | 104 | 231 | > 10000 | – |
| C=CC(=O)NCc1ccc(C(=O)Nc2ccc(C)c(Nc3nccc(-c4cccnc4)n3)c2)cc1C(F)(F)F | > 10000 | 59 | 300 | 161 | > 10000 | – |
| Cc1ccc(NC(=O)c2ccc(CNC(=O)c3cccnc3)c(C(F)(F)F)c2)cc1Nc1nccc(-c2cccnc2)n1 | 3410 | 5 | 66 | 82 | 8330 | – |
| C=CC(=O)Nc1cccc(C(=O)Nc2ccc(C)c(Nc3nccc(-c4cccnc4)n3)c2)c1 | 1570 | 8 | 1530 | 173 | 2480 | – |
| Cc1ccc(NC(=O)c2ccc(CNC(=O)c3cccnc3)cc2)cc1Nc1nccc(-c2cccnc2)n1 | 348 | 14 | 216 | 341 | 1120 | – |
| Cc1ccc(NC(=O)c2ccc(CN(CCN(C)C)C(=O)C(C)(C)C)cc2)cc1Nc1nccc(-c2cccnc2)n1 | 5480 | 17 | 2530 | 61 | > 10000 | – |
| Cc1ccc(C(=O)N(CCN(C)C)Cc2ccc(C(=O)Nc3ccc(C)c(Nc4nccc(-c5cccnc5)n4)c3)cc2)cc1 | > 10000 | 100 | > 10000 | 240 | > 10000 | – |
| Cc1ccc(NC(=O)c2ccc(CN(CCN(C)C)C(=O)c3ccno3)cc2)cc1Nc1nccc(-c2cccnc2)n1 | > 10000 | 166 | > 10000 | 787 | > 10000 | – |
| C=CC(=O)NCc1cccc(C(=O)Nc2ccc(C)c(Nc3nccc(-c4cccnc4)n3)c2)c1 | > 10000 | 160 | 4750 | 244 | > 10000 | – |
| CCCC(=O)N(CCN(C)C)Cc1ccc(C(=O)Nc2ccc(C)c(Nc3nccc(-c4cccnc4)n3)c2)cc1 | 4760 | 25 | 5750 | 90 | > 10000 | – |

Further lines, with some results ahead:

| GI50 [2] [nM] | GI50 [3] [nM] | GI50 [4] [nM] | GI50 [5] [nM] | Compound | GI50 at 72 h [1] [nM] | RatioGI50 [6] |
| --- | --- | --- | --- | --- | --- | --- |
| > 10000 | 120 | > 10000 | 9200 | Cc1ccc(NC(=O)c2ccc(CN(CCN(C)C)C(=O)CN(C)C)cc2)cc1Nc1nccc(-c2cccnc2)n1 | > 10000 | – |
| > 10000 | 56 | > 10000 | 207 | Cc1ccc(NC(=O)c2ccc(CN(CCN(C)C)C(=O)c3cccs3)cc2)cc1Nc1nccc(-c2cccnc2)n1 | > 10000 | – |
| 882 | 13 | 426 | 583 | Cc1ccc(NC(=O)c2ccc(NC(=O)c3cccnc3)cc2)cc1Nc1nccc(-c2cccnc2)n1 | 1700 | – |
| > 10000 | 11 | > 10000 | 350 | C=CC(=O)N(CCN(C)C)Cc1ccc(C(=O)Nc2ccc(C)c(Nc3nccc(-c4cccnc4)n3)c2)cc1 | > 10000 | > 30 |
| > 10000 | 33 | > 10000 | 699 | CCN(CC)CCN(Cc1ccc(C(=O)Nc2ccc(C)c(Nc3nccc(-c4cccnc4)n3)c2)cc1)C(=O)c1cccnc1 | > 10000 | – |
| > 10000 | 39 | > 10000 | 934 | Cc1ccc(NC(=O)c2ccc(CN(CCN3CCCC3)C(=O)c3cccnc3)cc2)cc1Nc1nccc(-c2cccnc2)n1 | > 10000 | – |
| 2030 | – | 2940 | 757 | C=CC(=O)Nc1ccc(C(=O)Nc2ccc(C)c(Nc3nccc(-c4cccnc4)n3)c2)cc1 | 5600 | – |
| – | – | > 10000 | 155 | C=CC(=O)NCc1ccc(C(=O)Nc2ccc(C)c(Nc3nccc(-c4cccnc4)n3)c2)cc1 | > 10000 | – |
| > 10000 | 112 | > 10000 | 437 | Cc1ccc(NC(=O)c2ccc(CN(CCN(C)C)C(=O)C3CC3)cc2)cc1Nc1nccc(-c2cccnc2)n1 | > 10000 | – |
| > 10000 | 36 | > 10000 | 504 | CCC(=O)N(CCN(C)C)Cc1ccc(C(=O)Nc2ccc(C)c(Nc3nccc(-c4cccnc4)n3)c2)cc1 | > 10000 | 14 |
| 4550 | 344 | 5140 | 1100 | C=CC(=O)N(CCN(CC)CC)Cc1ccc(C(=O)Nc2ccc(C)c(Nc3nccc(-c4cccnc4)n3)c2)cc1 | 5450 | – |
| 3340 | 13 | 250 | 98 | C=CC(=O)Nc1cc(C(=O)Nc2ccc(C)c(Nc3nccc(-c4cccnc4)n3)c2)cc(C(F)(F)F)c1 | 5460 | – |
| 8540 | 54 | > 10000 | 219 | C/C=C/C(=O)N(CCN(C)C)Cc1ccc(C(=O)Nc2ccc(C)c(Nc3nccc(-c4cccnc4)n3)c2)cc1 | > 10000 | – |
